# High-throughput results deposited in PubChem by Broad Institute.
# Shown are actives, neighbours in structure and some others; about 3.3% of the full set was active somewhere.
# DENV2 CPE rescue: inhibitors of DENV2 cytopathic effect, primary screen, cell-based, plate reader, single concentration | DENV2-infected cells, cytopathic effect rescue | CPE inhibition, % at 9.99 µM | 350,000 tested, 1.7% active; in the data active means CPE inhibition above about 20%, passing the limit was not always enough; inconclusive means no clear call, values can overlap the other calls; tested in BHK-21 cells;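 further: 0% = median of neutral control wells and 100% = median of positive control wells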
# E-sel inducer: E-selectin induction in HUVECs, primary screen, imaging, HUVEC, immunofluorescence imaging, single point | activation, % at 7.58 µM | 260,000 tested, 0.37% active | normalized: neutral wells 0, TNF-alpha wells 100;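 active means mean E-selectin-positive cell signal at least 10% of the positive control, reached in at least 60% of replicates, without over 20% cell loss; inconclusive means no rule given, readout overlaps actives, possibly toxicity-flagged; inactive means the rest, including those meeting only one limit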
# Target sequence (P16581 whole entry, looked up): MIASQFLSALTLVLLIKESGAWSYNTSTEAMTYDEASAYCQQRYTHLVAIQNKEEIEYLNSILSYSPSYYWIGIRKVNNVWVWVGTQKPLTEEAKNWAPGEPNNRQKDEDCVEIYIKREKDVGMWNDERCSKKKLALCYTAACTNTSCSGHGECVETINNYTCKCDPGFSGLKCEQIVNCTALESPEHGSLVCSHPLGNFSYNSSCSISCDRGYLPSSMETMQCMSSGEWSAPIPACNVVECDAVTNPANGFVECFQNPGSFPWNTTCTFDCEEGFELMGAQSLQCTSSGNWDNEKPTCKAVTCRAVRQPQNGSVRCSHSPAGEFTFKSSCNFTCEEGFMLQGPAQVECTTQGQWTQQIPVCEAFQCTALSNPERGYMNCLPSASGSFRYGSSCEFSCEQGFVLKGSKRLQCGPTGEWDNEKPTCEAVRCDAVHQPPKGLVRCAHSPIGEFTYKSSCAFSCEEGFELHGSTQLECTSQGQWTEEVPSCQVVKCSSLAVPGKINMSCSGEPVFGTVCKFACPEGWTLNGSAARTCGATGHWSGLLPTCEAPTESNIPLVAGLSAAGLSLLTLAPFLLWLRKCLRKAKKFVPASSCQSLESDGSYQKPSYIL
#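 Test system: HUVEC | Signal: Immunofluorescence imaging | Read-out: Percent E-selectin-positive cells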
# FGF22 binding: binders of human FGF22 protein, primary screen, FGF22 synaptogenesis inhibitor project, biophysical, thermal shift, single point; Fibroblast growth factor 22 (Homo sapiens), Q9HCT0; recombinant FGF22 thermal shift, SYPRO orange fluorescence; percent of sucrose octasulfate shift, DMSO zero; activity (Tm shift, normalised), % at 9.99 µM; 340,000 tested, 1.5% active;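 active means mean Tm shift, scaled 0 neutral to 100 positive control, at about 1.3% or above, every replicate too, limit read from the data; inconclusive means no clear call, values can overlap the other calls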
# Xi reactivation: activators of inactive X chromosome reactivation, primary screen, imaging, XiGFP fibroblasts, GFP high-content imaging, set 2; 360,000 tested, 0.055% active; XiGFP mouse fibroblasts, % GFP-positive cells imaging, 3 d; cells co-treated with 5-aza-dC sensitizer; scaled so ellipticine positive control = 100%; activation, % at 7.58 µM;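 active means mean normalized replicate activation at least 10% and every replicate at or above 10%; inconclusive means only one of the two criteria met; inactive means mean below 10% and not all replicates reach 10%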;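 further: 0% = median of on-plate neutral control wells and 100% = ellipticine 6 µM median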
#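 Material: XiGFP fibroblasts, SV40-immortalized. Buffer or medium: DMEM plus 5-aza-dC sensitizer. Compound: single concentration per compound, delivered by pin transfer. Times: 3 days compound exposure. Controls: ellipticine 6 µM.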
# Statin myotox sup: suppressors of statin myotoxicity in C2C12 myotubes, primary screen, cell-based, single point, plate reader; C2C12 myotubes + simvastatin, ATP luminescence, 48 h; scaled: DMSO 0, geranylgeraniol control 100; rescue of ATP level, % at 7.49 µM; 330,000 tested, 0.78% active; AID 602340, 2012;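 active means mean ATP rescue above about 67%, or every replicate alone reaching that limit, limit read from the data, passing the limit was not always enough; inconclusive means no clear call, values can overlap the other calls; inactive means mean under the limit and some replicate under it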;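 further: myotubes were challenged with 10 µM simvastatin during compound exposure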
# PglD inh: C. jejuni PglD acetyltransferase inhibitors, primary screen, biochemical, DTNB colorimetric, single point | purified PglD enzyme, DTNB colorimetric CoA detection | UDP-N-acetylbacillosamine N-acetyltransferase PglD (Campylobacter jejuni) | AID 602405, 2012 | inhibition, % at 12.5 µM | 360,000 tested, 0.098% active; in the data active means inhibition above about 16%, passing the limit was not always enough; inconclusive means no clear call, values can overlap the other calls
# * = called active by the depositor; u = inconclusive; x = no result shown.
SMILES,DENV2 CPE rescue,E-sel inducer,FGF22 binding,Xi reactivation,Statin myotox sup,PglD inh
COc1ccc(C)cc1NC(=O)c1cnc2scc(C)n2c1=O,u,0,0,0,-10,2
COc1ccc(S(=O)(=O)N[C@@H]2CC[C@@H](CCNC(=O)c3ccccc3F)O[C@@H]2CO)cc1,0,0,0,0,-3,3
CCS(=O)(=O)N1CCCCN2[C@H](C1)[C@@H](c1ccc(C#CC(C)(C)O)cc1)[C@@H]2CO,2,0,0,0,x,-1
O=C(O)CCCC(=O)Nc1ccc(Br)cc1,x,x,x,x,10,-4
N#Cc1ccc(-c2ccc3c(c2)[C@@H]2[C@@H](CCN2S(=O)(=O)c2cccc(F)c2)[C@H](CO)N3)cc1,34*,0,0,0,-19,0
CCCC#Cc1ccc([C@@H]2[C@H]3CN(Cc4cncnc4)CCCCN3[C@H]2CO)cc1,29*,0,0,1,x,4
CCS(=O)(=O)N1CCCCN2[C@H](CO)[C@@H](c3ccc(C#CC(C)(C)O)cc3)[C@H]2C1,22*,0,0,0,x,0
Cc1csc2nc(CNC(=O)c3cccc(C(F)(F)F)c3)cn12,x,x,x,x,109*,x
COc1cc(OC)cc(-c2oc(=O)c3cc(OC)c(OC)cc3c2C#CCCO)c1,30*,1,0,0,-18,3
CCC(=O)N1CCN(c2ccc(NC(=O)c3ccc(Br)o3)cc2)CC1,-2,x,44*,0,x,x
O=[N+]([O-])c1ncccc1OCc1ccc(-c2ccccc2)cc1,-7,x,0,0,-27,2
NC(=S)NCc1cccnc1,-9,0,43*,0,-1,-2
COC1=CC(=O)c2c(ccc3ncnc(N)c23)C1=O,-1,x,0,19*,x,x
CCCn1c(NC(=O)c2ccco2)nc2ccccc21,x,x,x,x,102*,4
CCCC(=O)N1CC2(CCN(S(=O)(=O)CC)CC2)c2c(n(C)c3cc(OC)ccc23)[C@H]1CO,-1,1,0,0,x,x
O=C(CC1S/C(=N/N=C/c2c[nH]c3ccccc23)NC1=O)Nc1ccccc1 (stereo not given),20*,0,0,0,x,x
Cc1noc(C)c1NC(=O)N(C)C[C@H]1Oc2ccc(NC(=O)Nc3ccc4c(c3)OCO4)cc2CC(=O)N([C@H](C)CO)C[C@H]1C,2,0,0,0,11,3
O=C(NN1C(=O)NC2(CCCCC2)C1=O)c1ccc(Cl)c(Cl)c1,u,1,1,0,-10,3
CC(C)c1cn(CC[C@H]2CC[C@@H](NC(=O)C3CCCCC3)[C@H](CO)O2)nn1,-3,0,1,0,-4,-1
Cc1cccc(Nc2nnc(-c3ccc(C(=O)N4C[C@H]5C[C@H](C4)c4cccc(=O)n4C5)cc3)c3ccccc23)c1,x,x,x,x,114*,-9
C#CCOCCOCCOCCNc1nc(N2CCN(C(=O)[C@H]([C@@H](C)CC)n3cc([C@@H](N)Cc4ccc(O)cc4)nn3)CC2)nc(N2CCN(C(=O)[C@H](Cc3ccc(O)cc3)n3cc([C@@H](N)CC(C)C)nn3)CC2)n1,-12,0,0,0,-10,0
COC(=O)C1(CC2CC(c3ccncc3)=NO2)CCN(C(=O)OC(C)(C)C)CC1 (stereo not given),37*,0,0,0,22,5
COCCNC(=O)c1cc2c(c(-c3cccc(C4=CCCCC4)c3)n1)[C@@H](CCO)N([S@](=O)C(C)(C)C)C2,-9,0,-1,0,x,x
CC(C)NC(=O)N(C)C[C@@H]1Oc2ncc(C#CC3(O)CCCC3)cc2C(=O)N([C@@H](C)CO)C[C@H]1C,3,0,0,0,10,2
CCCNC(=O)N1CCC2(CC1)CN(C(=O)CCC)[C@@H](CO)c1[nH]c3cc(OC)ccc3c12,12,0,0,0,x,x
SMILES,DENV2 CPE rescue,E-sel inducer,FGF22 binding,Xi reactivation,Statin myotox sup,PglD inh
COC(=O)c1ccc(Sc2ccccn2)c([N+](=O)[O-])c1,88*,x,0,0,x,x
C[C@H](CO)N1C[C@H](C)[C@H](CN(C)Cc2ccc(C(=O)O)cc2)Oc2ccc(NS(=O)(=O)c3cn(C)cn3)cc2C1=O,41*,x,-1,0,-21,-6
CCCC#Cc1ccc2c(c1)[C@@H]1[C@@H](CCN1S(=O)(=O)c1ccccc1C)[C@@H](CO)N2,66*,1,x,0,x,x
Cc1ccccc1NCC(=O)N/N=C\c1ccc2c(c1)OCO2,6,x,44*,0,x,x
COc1ccccc1S(=O)(=O)N1[C@@H]2CNC[C@H]1C2c1ccc(/C=C/c2ccccc2)cc1 (stereo not given in full),-2,0,x,0,x,x
COc1ccc(CC(=O)OC(C)CN2CCCCC2)cc1 (stereo not given),0,x,43*,0,x,x
Cc1ccc(S(=O)(=O)N2CCCNCC2)cc1,23*,0,0,0,4,5
COc1ccc(C#Cc2ccc([C@H]3[C@@H](CO)N4CCCCN(C(=O)c5ccncc5)C[C@H]34)cc2)cc1,47*,0,0,0,-7,0
CC(C)C(=O)Nc1nnc(SCC(=O)Nc2ccc3c(c2)OCCO3)s1,x,u,1.4*,0,3,3
COc1ccc(CC(=O)NC2CCCCCC2)c(OC)c1,64*,x,0,0,-2,-8
Cc1cc(O)c2c(c1)C(=O)c1cccc(O)c1C2=O,-1,x,0,0,x,x
O=C1C(Cl)=C(O)C2(Cl)C(Cl)=C(Cl)C12Cl (stereo not given),-4,0,1.4*,0,6,-1
O=C(NCCc1ccncc1)[C@@H]1[C@@H](CO)[C@@H]2Cn3c(ccc(-c4cccnc4)c3=O)[C@@H]2N1C(=O)C1CC1,9,0,x,0,-13,4
Cc1ccc(S(=O)(=O)N(C)C[C@@H]2OCCCC[C@H](C)Oc3ccc(NS(=O)(=O)c4cn(C)cn4)cc3C(=O)N([C@@H](C)CO)C[C@@H]2C)cc1,-1,x,0,0,x,3
OC(CCN1CCCCC1)(c1ccccc1)c1ccccc1,-1,2,0,0,-2,6
C[C@@H]1CN([C@@H](C)CO)S(=O)(=O)c2ccc(-c3ccccc3)cc2O[C@@H]1CN(C)CC1CC1,19,0,0,-1,-126,-2
